The values that follow come from ChEMBL document CHEMBL1212780, “Anti-Clostridium difficile potential of tetramic acid derivatives from Pseudomonas aeruginosa quorum-sensing autoinducers” (Antimicrob Agents Chemother, 2010).

The source made the active and inactive calls. The rule behind the calls is not given here.

Data set [1] concerns Clostridioides difficile. The experiment in a line: Antibacterial activity against Clostridium difficile assessed as inhibition of bacterial viability at 3 to 50 uM after 24 hrs. It counts as functional, organism-based. The gist of the method:
(§1)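 Cultured anaerobically for 24 h at 37°C in supplemented BHI broth with a range of compound concentrations. Survivors counted by plating 10-fold serial dilutions. Detection limit 2 log CFU/ml. Compared against bacteria grown without compound.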

Data set [2] has as its system Clostridioides difficile. The data set is described as follows: Antibacterial activity against Clostridium difficile assessed induction of bacteriolysis at 30 uM after 26 hrs. It counts as functional, organism-based. The gist of the method:
(§2)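 Anaerobic cultures in supplemented BHI were incubated with compound (30 or 50 μM depending on compound) for 26 h at 37°C. OD600 was read at each time point to follow growth and lysis, compared with an untreated control.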

For data set [3], the system named is Clostridioides difficile. The data set is described as follows: Antibacterial activity against Clostridium difficile assessed induction of bacteriolysis at 50 uM after 26 hrs. The class given is functional, organism-based. The essentials:
as §2

For data set [4], the system named is Clostridioides difficile. The data set is described as follows: Drug uptake in Clostridium difficile assessed as dansylated compound accumulation at cell surface by electron microscopy. The class given is ADME, organism-based. The gist of the method: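 Bacteria treated with dansyl-labelled compound, fixed in 0.5% glutaraldehyde/2% paraformaldehyde at 4°C for 1 h without osmium, and embedded in Unicryl. Ultrathin sections blocked in 1.5% BSA, then rabbit anti-dansyl (1:100, 2 h, room temperature) and 10-nm gold anti-rabbit IgG (1:20, 30 min). Nonimmune serum used as negative control.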

In data set [5] the test system is Clostridioides difficile. The data set is described as follows: Antibacterial activity against Clostridium difficile assessed as inhibition of bacterial viability at 10 uM after 24 hrs relative to untreated control. It counts as functional. The gist of the method: as §1
The subject of data set [6] is Clostridioides difficile. The data set is described as follows: Antibacterial activity against Clostridium difficile 1 assessed as inhibition of bacterial viability after 24 hrs. It counts as functional, organism-based. The essentials: (§3)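 Four clinical isolates from pseudomembranous colitis patients, grown anaerobically at 37°C in BHI broth with 1% yeast extract and 0.1% L-cysteine. Broth cultures exposed 24 h to a range of compound concentrations (autoinducers at 50 μM). Viable counts made by plating 10-fold serial dilutions on sheep-blood Mueller-Hinton agar; n = 3.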

In data set [7] the test system is Clostridioides difficile. The data set is described as follows: Antibacterial activity against Clostridium difficile 2 assessed as inhibition of bacterial viability after 24 hrs. The class given is functional, organism-based. The essentials:
as §3

Data set [8] relates to Clostridioides difficile. The experiment in a line: Antibacterial activity against Clostridium difficile 3 assessed as inhibition of bacterial viability after 24 hrs. The class given is functional, organism-based. The gist of the method: as §3
For data set [9], the system named is Clostridioides difficile. The experiment in a line: Antibacterial activity against Clostridium difficile 4 assessed as inhibition of bacterial viability after 24 hrs. The class given is functional, organism-based. The gist of the method: as §3
Data set [10] has as its system Clostridioides difficile. The experiment in a line: Antibacterial activity against Clostridium difficile assessed as induction of morphological changes at 50 uM after 30 mins by Gram staining. It counts as functional, organism-based. The essentials: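 Bacteria grown 24 h at 37°C, pelleted at 5,000 rpm for 5 min, then exposed to compound at 50 μM for the stated time. Gram-stained and examined by light microscopy, compared with untreated cells.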

For data set [11], the system named is Clostridioides difficile. The data set is described as follows: Antibacterial activity against Clostridium difficile assessed as induction of changes in cell surface structures by electron microscopy. It counts as functional, organism-based. The gist of the method:
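Postfixed 1 h in 1% OsO4, ethanol-dehydrated and Epon-embedded. Surface structure of treated cells compared with control cells.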

Data set [12] has as its system Clostridioides difficile. The experiment in a line: Induction of lipid membranes composition changes in Clostridium difficile by NMR spectroscopy. It counts as functional, organism-based.
Data set [13] has as its system Clostridioides difficile. The experiment in a line: Antibacterial activity against Clostridium difficile 1 assessed as inhibition of bacterial viability at 50 uM after 24 hrs. The class given is functional, organism-based. The gist of the method:
(§4)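 C. difficile clinical isolates from pseudomembranous colitis patients, grown anaerobically at 37°C in BHI broth with 1% yeast extract and 0.1% L-cysteine. Cultured 24 h with compound, then viable counts taken by plating serial 10-fold dilutions on Mueller-Hinton agar with 5% sheep blood. n = 3. Detection limit 2 log CFU/ml.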

Data set [14] concerns Clostridioides difficile. The data set is described as follows: Antibacterial activity against Clostridium difficile 2 assessed as inhibition of bacterial viability at 50 uM after 24 hrs. The class given is functional, organism-based. The gist of the method:
as §4

The subject of data set [15] is Clostridioides difficile. The data set is described as follows: Antibacterial activity against Clostridium difficile 3 assessed as inhibition of bacterial viability at 50 uM after 24 hrs. The class given is functional, organism-based. The gist of the method: as §4
The test system of data set [16] is Clostridioides difficile. The data set is described as follows: Antibacterial activity against Clostridium difficile 4 assessed as inhibition of bacterial viability at 50 uM after 24 hrs. The class given is functional, organism-based. The essentials:
as §4

Consider `CCCCCCCCC/C(O)=C1\C(=O)CN(C)C1=O`, for which the inhibition entry in the data set with Clostridioides difficile [1] is “Active”. In addition, in the data set on Clostridioides difficile [2], the outcome was Active.

On to `CCCCCCCCC/C(O)=C1/C(=O)N[C@H](CCO)C1=O`, for which, in the data set with Clostridioides difficile [3], the outcome was Active. In the data set with Clostridioides difficile [4], the Drug uptake entry is recorded as “Active”. Also, the inhibition entry with Clostridioides difficile [1] is “Active”.

On to `CCCCCCCCC/C(O)=C1\C(=O)CNC1=O`, for which the inhibition result in the data set with Clostridioides difficile [1] was “Active”. In the data set with Clostridioides difficile [5], the “fold change (FC)” value turned out to be 100000. The result with Clostridioides difficile [2] was Active.

Take `CCCCCCCCC/C(OC)=C1/C(=O)N[C@@H](CCO)C1=O`: the inhibition entry with Clostridioides difficile [1] was “Active”.

Take `CCCCCCCCC/C(O)=C1/C(=O)N[C@@H](CCO)C1=O`: the outcome in the data set with Clostridioides difficile [3], in the data set on Clostridioides difficile [10], in the data set on Clostridioides difficile [11] and in the data set with Clostridioides difficile [12] was Active. For the same compound, the inhibition result in the data set with Clostridioides difficile [6], with Clostridioides difficile [7], in the data set on Clostridioides difficile [8] and in the data set with Clostridioides difficile [9] was “Dose-dependent effect” throughout. Also, the Drug uptake result with Clostridioides difficile [4] is recorded as “Active”.

For the compound `CCCCCCCCC/C(O)=C1/C(=O)N[C@@H](C)C1=O`, the result in the data set on Clostridioides difficile [3] was Active. Besides, the Drug uptake entry in the data set with Clostridioides difficile [4] is on record as “Active”. For the same compound, the inhibition entry in the data set with Clostridioides difficile [1] is “Active”.

`CCCC(=O)N[C@H]1CCOC1=O`: the inhibition entry in the data set on Clostridioides difficile [13], in the data set on Clostridioides difficile [14], in the data set with Clostridioides difficile [15] and in the data set with Clostridioides difficile [16] was “inactive” each time.

`CCC/C(O)=C1/C(=O)N[C@@H](CCO)C1=O`: the inhibition result with Clostridioides difficile [1] was “Active”.

With `CCCCCCCCCC(=O)CC(=O)N[C@H]1CCOC1=O`, the inhibition result with Clostridioides difficile [13], with Clostridioides difficile [14], with Clostridioides difficile [15] and in the data set with Clostridioides difficile [16] was “inactive” each time. Further, the result in the data set on Clostridioides difficile [11] and with Clostridioides difficile [12] was inactive.
